Measured values published in ChEMBL document CHEMBL2021917, “Isoquinoline derivatives as potent CRTH2 receptor antagonists: synthesis and SAR” (Bioorg Med Chem Lett, 2012).

Legend:
[1] = target: T1, Prostaglandin D2 receptor 2 (Homo sapiens, UniProt Q9Y5Y4); assay: Displacement of 3H-PGD2 from human CRTH2 receptor expressed in CHO cells; type: cell-based
T1 sequence (Q9Y5Y4 whole entry): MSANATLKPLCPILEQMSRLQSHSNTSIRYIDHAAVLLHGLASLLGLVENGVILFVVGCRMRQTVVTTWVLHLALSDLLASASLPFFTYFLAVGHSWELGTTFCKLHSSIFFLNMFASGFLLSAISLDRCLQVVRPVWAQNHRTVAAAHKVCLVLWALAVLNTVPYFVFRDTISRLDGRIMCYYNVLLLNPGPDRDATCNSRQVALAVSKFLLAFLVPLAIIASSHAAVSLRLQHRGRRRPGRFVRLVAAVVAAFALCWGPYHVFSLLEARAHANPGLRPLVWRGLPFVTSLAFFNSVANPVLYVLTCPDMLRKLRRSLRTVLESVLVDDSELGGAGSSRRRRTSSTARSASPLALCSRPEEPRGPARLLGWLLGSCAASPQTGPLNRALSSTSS
How it was run: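 Radioligand binding with ³H-PGD₂ on CHO cells stably transfected with human CRTH2. IC50 taken from full 10-point, half-log concentration–response curves, as means of at least two independent experiments.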

[2] = target: T1, Prostaglandin D2 receptor 2; assay: Antagonist activity at human CRTH2 receptor expressed in human KB8 cells assessed as inhibition of PGD2-induced increase in intracellular Ca2+ concentration; type: functional, cell-based
How it was run: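 Cells then washed and resuspended in HBSS with 10 mM HEPES pH 7.3 and 1 mM CaCl2 at 2 × 10⁵ cells/100 µl. PGD2-driven Ca²⁺ flux measured.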

[3] = target: T2, Prostaglandin D2 receptor (Homo sapiens, UniProt Q13258); assay: Inhibition of DP1 prostanoid receptor
T2 sequence (Q13258 whole entry): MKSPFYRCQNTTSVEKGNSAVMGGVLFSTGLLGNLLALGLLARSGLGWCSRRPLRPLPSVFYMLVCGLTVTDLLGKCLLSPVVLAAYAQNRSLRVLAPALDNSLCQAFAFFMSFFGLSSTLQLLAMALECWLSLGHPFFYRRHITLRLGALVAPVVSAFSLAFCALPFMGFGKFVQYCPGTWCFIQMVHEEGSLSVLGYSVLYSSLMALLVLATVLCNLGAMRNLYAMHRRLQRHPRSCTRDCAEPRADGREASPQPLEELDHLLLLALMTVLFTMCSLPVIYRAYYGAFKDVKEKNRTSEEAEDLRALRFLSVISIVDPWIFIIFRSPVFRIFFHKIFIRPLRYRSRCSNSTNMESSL
How it was run: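 DP1 binding assay run by a contract profiling service following the provider's procedures.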

[4] = target: Prostaglandin G/H synthase 1 (Homo sapiens, UniProt P23219); assay: Inhibition of COX-1
How it was run: (§1)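 Enzyme inhibition assays for COX-1 and COX-2 run by a contract profiling service following the provider's procedures.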

[5] = target: T3, Prostaglandin G/H synthase 2 (Homo sapiens, UniProt P35354); assay: Inhibition of COX-2; how it was run: as §1
T3 sequence (P35354 whole entry): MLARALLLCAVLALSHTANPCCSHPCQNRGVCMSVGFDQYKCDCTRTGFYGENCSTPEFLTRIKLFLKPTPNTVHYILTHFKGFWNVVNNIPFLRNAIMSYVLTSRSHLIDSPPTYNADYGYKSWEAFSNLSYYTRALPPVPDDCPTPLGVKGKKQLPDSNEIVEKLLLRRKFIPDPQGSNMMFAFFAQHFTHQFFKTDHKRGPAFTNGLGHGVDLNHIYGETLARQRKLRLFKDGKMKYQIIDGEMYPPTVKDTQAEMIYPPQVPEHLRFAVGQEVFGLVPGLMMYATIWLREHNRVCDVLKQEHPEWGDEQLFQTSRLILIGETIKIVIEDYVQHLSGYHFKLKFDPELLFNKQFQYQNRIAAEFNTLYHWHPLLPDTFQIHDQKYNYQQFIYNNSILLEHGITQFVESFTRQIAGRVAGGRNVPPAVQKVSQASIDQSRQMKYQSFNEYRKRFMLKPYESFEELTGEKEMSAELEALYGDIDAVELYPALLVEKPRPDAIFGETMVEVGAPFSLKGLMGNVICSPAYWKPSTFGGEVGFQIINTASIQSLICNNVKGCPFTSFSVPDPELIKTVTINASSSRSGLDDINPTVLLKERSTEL

Sequence of Prostaglandin G/H synthase 1 (P23219 whole entry): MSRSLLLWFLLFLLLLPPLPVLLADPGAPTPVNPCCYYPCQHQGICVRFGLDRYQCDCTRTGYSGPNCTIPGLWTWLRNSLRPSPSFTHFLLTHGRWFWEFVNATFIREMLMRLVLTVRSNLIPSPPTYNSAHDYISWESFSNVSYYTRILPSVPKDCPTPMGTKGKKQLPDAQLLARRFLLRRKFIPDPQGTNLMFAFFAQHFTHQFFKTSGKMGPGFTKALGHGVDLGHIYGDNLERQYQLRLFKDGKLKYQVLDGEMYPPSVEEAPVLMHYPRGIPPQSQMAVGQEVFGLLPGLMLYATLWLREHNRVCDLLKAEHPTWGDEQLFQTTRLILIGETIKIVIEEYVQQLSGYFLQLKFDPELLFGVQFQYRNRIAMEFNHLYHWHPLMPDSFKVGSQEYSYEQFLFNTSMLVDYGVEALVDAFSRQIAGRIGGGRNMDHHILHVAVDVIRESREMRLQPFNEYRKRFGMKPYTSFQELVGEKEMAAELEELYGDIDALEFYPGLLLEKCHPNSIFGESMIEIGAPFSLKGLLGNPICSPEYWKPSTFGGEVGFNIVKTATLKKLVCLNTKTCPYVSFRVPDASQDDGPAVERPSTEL

| IC50 [1] [nM] | Compound | other results |
| --- | --- | --- |
| 210 | CN(C(=O)c1ccc(Cl)c(Cl)c1)c1ccc(C(=O)c2ncc(CC(=O)O)c3ccccc23)cc1 | – |
| 6.1 | O=C(O)Cc1cnc(C(=O)c2ccc(NCc3ccc(Cl)c(Cl)c3)cc2)c2ccccc12 | – |
| 330 | CC(=O)Nc1ccc(C(=O)c2ncc(CC(=O)O)c3ccccc23)cc1 | – |
| 13 | O=C(O)Cc1cnc(C(=O)c2ccc(NC(=O)CCc3ccc(Cl)c(Cl)c3)cc2)c2ccccc12 | – |
| 7.3 | COc1ccc(C(=O)Nc2ccc(C(=O)c3ncc(CC(=O)O)c4ccccc34)cc2)cc1 | – |
| 340 | O=C(O)Cc1cnc(C(=O)c2ccc(NS(=O)(=O)c3ccc(Cl)c(Cl)c3)cc2)c2ccccc12 | – |
| 4 | O=C(O)Cc1cnc(C(=O)c2ccc(NC(=O)/C=C/c3ccc(Cl)c(Cl)c3)cc2)c2ccccc12 | IC50 [2]: 17 nM |
| 4 | O=C(O)Cc1cnc(C(=O)c2ccc(NC(=O)c3ccc4ccccc4c3)cc2)c2ccccc12 | – |
| 14 | O=C(O)Cc1cnc(C(=O)c2ccc(NC(=O)C3CCCCC3)cc2)c2ccccc12 | – |
| 290 | O=C(O)Cc1cnc(C(=O)c2ccc(NC(=O)c3ncccn3)cc2)c2ccccc12 | IC50 [2]: 550 nM |
| 19 | O=C(O)Cc1cnc(C(=O)c2ccc(NC(=O)c3ccc(Cl)c(Cl)c3)cc2)c2ccccc12 | IC50 [3]: > 1000 nM; IC50 [4]: > 10000 nM; IC50 [5]: > 10000 nM |
| 3.4 | O=C(O)Cc1cnc(C(=O)c2ccc(NC(=O)c3ccc(Cl)cc3)cc2)c2ccccc12 | – |
| 38 | O=C(O)Cc1cnc(C(=O)c2ccc(OCc3ccc(Cl)c(Cl)c3)cc2)c2ccccc12 | IC50 [2]: 180 nM |
| 10 | O=C(O)Cc1cnc(C(=O)c2ccc(C(=O)Nc3ccc(Cl)c(Cl)c3)cc2)c2ccccc12 | – |
| 3.2 | O=C(O)Cc1cnc(C(=O)c2ccc(NC(=O)c3cccc(Cl)c3)cc2)c2ccccc12 | – |
| 45 | O=C(O)Cc1cnc(C(=O)c2ccc(NC(=O)c3ccccc3Cl)cc2)c2ccccc12 | – |
| 4.9 | O=C(O)Cc1cnc(C(=O)c2ccc(NC(=O)c3ccc(C(F)(F)F)cc3)cc2)c2ccccc12 | IC50 [2]: 15 nM |
| 3.2 | O=C(O)Cc1cnc(C(=O)c2ccc(NC(=O)c3cc4ccccc4[nH]3)cc2)c2ccccc12 | – |
| 25 | O=C(O)COc1cnc(C(=O)c2ccc(C(=O)NCCc3ccc(Cl)cc3)cc2)c2ccccc12 | – |
| 200 | CC(C)(C(=O)O)c1cnc(C(=O)c2ccc(C(=O)NCCc3ccc(Cl)cc3)cc2)c2ccccc12 | – |
| 7.8 | O=C(O)Cc1cnc(C(=O)c2ccc(C(=O)NCCc3ccc(Cl)cc3)cc2)c2ccccc12 | – |
| 7.9 | O=C(O)Cc1cnc(C(=O)c2ccc(NC(=O)c3ccccc3)cc2)c2ccccc12 | IC50 [2]: 42 nM |
| 83 | O=C(O)Cc1cnc(C(=O)c2ccc(NC(=O)c3ccncc3)cc2)c2ccccc12 | – |
